Measured values taken from ChEMBL document CHEMBL4823258, “Development of Dimethylisoxazole-Attached Imidazo[1,2-a]pyridines as Potent and Selective CBP/P300 Inhibitors” (J Med Chem, 2021).
pIC50, pKd: −log10 of the molar value. Calls of active or inactive are those of the source. The rule behind the calls is not given here.

Tests used:
CREB-binding protein [1] = biological target: T1, CREB-binding protein (Homo sapiens, UniProt Q92793); assay: Inhibition of His-tagged CBP (unknown origin) using biotinylated-H3K56ac peptide as substrate incubated for 1 hr by AlphaScreen assay
Target sequence in this assay (Q92793 whole entry): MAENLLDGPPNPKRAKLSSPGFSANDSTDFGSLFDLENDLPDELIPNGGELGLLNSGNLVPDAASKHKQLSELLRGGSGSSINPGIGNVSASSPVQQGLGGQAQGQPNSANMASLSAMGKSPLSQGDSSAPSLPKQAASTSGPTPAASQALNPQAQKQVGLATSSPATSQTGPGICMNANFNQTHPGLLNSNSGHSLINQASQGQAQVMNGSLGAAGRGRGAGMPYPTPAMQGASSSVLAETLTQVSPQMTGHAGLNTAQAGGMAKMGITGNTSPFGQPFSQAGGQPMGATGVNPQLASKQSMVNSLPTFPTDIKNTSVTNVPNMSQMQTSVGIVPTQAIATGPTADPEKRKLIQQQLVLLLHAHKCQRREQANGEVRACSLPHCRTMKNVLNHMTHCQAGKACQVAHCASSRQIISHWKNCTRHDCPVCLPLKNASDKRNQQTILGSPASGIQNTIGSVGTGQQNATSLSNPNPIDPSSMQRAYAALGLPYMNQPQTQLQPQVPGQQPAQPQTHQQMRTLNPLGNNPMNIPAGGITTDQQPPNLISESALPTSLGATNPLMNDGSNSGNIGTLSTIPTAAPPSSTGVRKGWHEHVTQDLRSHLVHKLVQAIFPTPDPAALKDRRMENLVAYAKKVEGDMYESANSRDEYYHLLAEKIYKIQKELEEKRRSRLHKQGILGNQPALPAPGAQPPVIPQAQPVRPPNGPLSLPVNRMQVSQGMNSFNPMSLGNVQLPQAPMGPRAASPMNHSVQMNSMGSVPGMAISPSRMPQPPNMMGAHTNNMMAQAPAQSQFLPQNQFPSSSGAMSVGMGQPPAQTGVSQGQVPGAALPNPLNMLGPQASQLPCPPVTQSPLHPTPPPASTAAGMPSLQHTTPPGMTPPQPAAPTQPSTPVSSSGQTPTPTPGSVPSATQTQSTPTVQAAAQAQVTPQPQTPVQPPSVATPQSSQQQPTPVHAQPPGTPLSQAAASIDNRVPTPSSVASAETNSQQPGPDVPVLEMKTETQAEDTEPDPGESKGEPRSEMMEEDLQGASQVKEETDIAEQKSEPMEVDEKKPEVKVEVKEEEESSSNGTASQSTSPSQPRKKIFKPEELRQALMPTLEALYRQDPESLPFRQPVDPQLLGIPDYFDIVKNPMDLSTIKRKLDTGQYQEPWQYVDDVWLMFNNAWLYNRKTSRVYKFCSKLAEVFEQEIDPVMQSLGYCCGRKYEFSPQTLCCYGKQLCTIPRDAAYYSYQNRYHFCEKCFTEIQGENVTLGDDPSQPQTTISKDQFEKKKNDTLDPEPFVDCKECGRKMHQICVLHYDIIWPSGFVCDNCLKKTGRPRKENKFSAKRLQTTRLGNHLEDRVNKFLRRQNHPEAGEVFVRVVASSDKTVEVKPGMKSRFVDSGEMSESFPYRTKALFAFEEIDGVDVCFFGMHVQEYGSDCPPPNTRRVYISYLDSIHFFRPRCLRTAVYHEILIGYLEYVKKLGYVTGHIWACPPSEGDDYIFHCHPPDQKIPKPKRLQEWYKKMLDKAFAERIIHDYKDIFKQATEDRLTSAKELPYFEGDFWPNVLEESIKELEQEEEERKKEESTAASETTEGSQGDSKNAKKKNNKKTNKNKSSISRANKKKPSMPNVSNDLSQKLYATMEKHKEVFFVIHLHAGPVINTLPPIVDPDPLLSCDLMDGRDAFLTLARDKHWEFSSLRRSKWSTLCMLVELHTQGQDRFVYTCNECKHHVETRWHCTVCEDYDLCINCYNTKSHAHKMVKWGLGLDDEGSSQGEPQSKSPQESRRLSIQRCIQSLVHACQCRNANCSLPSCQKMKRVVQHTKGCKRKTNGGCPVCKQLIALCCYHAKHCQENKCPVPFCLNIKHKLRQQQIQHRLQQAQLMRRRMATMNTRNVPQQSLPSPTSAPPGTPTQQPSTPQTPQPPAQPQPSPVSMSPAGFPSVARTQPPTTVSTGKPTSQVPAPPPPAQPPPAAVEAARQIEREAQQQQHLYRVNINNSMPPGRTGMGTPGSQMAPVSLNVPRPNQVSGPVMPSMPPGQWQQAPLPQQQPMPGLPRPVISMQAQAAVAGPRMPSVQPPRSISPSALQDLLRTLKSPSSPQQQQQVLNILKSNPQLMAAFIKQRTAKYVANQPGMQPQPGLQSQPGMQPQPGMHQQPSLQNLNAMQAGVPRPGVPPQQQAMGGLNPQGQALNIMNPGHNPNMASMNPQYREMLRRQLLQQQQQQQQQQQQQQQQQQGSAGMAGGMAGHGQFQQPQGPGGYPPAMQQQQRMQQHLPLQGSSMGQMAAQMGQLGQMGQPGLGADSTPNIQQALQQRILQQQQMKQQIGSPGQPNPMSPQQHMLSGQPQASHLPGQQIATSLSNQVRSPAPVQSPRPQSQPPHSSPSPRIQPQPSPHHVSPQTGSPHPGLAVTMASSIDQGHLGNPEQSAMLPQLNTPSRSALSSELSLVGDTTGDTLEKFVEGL

[2] = biological target: T2, Bromodomain-containing protein 4 (Homo sapiens, UniProt O60885); assay: Inhibition of His-tagged BRD4 BD1 (unknown origin) using biotinylated-JQ1 peptide as substrate incubated for 1 hr by AlphaScreen assay
Homo sapiens = organism: Homo sapiens; assay: Selectivity ratio of IC50 for His-tagged BRD4 BD1 (unknown origin) using biotinylated-JQ1 peptide as substrate to IC50 for His-tagged CBP (unknown origin) using biotinylated-H3K56ac peptide as substrate incubated for 1 hr by AlphaScreen assay
CREB-binding protein [3] = biological target: T1, CREB-binding protein; assay: Binding affinity to human partial length CREBBP (R1081 to G1197 residues) expressed in bacterial expression system assessed as melting temperature by differential scanning fluorometry (reference value: 46.7 degreeC)
Target sequence in this assay (Q92793 2-2442 limits assumed): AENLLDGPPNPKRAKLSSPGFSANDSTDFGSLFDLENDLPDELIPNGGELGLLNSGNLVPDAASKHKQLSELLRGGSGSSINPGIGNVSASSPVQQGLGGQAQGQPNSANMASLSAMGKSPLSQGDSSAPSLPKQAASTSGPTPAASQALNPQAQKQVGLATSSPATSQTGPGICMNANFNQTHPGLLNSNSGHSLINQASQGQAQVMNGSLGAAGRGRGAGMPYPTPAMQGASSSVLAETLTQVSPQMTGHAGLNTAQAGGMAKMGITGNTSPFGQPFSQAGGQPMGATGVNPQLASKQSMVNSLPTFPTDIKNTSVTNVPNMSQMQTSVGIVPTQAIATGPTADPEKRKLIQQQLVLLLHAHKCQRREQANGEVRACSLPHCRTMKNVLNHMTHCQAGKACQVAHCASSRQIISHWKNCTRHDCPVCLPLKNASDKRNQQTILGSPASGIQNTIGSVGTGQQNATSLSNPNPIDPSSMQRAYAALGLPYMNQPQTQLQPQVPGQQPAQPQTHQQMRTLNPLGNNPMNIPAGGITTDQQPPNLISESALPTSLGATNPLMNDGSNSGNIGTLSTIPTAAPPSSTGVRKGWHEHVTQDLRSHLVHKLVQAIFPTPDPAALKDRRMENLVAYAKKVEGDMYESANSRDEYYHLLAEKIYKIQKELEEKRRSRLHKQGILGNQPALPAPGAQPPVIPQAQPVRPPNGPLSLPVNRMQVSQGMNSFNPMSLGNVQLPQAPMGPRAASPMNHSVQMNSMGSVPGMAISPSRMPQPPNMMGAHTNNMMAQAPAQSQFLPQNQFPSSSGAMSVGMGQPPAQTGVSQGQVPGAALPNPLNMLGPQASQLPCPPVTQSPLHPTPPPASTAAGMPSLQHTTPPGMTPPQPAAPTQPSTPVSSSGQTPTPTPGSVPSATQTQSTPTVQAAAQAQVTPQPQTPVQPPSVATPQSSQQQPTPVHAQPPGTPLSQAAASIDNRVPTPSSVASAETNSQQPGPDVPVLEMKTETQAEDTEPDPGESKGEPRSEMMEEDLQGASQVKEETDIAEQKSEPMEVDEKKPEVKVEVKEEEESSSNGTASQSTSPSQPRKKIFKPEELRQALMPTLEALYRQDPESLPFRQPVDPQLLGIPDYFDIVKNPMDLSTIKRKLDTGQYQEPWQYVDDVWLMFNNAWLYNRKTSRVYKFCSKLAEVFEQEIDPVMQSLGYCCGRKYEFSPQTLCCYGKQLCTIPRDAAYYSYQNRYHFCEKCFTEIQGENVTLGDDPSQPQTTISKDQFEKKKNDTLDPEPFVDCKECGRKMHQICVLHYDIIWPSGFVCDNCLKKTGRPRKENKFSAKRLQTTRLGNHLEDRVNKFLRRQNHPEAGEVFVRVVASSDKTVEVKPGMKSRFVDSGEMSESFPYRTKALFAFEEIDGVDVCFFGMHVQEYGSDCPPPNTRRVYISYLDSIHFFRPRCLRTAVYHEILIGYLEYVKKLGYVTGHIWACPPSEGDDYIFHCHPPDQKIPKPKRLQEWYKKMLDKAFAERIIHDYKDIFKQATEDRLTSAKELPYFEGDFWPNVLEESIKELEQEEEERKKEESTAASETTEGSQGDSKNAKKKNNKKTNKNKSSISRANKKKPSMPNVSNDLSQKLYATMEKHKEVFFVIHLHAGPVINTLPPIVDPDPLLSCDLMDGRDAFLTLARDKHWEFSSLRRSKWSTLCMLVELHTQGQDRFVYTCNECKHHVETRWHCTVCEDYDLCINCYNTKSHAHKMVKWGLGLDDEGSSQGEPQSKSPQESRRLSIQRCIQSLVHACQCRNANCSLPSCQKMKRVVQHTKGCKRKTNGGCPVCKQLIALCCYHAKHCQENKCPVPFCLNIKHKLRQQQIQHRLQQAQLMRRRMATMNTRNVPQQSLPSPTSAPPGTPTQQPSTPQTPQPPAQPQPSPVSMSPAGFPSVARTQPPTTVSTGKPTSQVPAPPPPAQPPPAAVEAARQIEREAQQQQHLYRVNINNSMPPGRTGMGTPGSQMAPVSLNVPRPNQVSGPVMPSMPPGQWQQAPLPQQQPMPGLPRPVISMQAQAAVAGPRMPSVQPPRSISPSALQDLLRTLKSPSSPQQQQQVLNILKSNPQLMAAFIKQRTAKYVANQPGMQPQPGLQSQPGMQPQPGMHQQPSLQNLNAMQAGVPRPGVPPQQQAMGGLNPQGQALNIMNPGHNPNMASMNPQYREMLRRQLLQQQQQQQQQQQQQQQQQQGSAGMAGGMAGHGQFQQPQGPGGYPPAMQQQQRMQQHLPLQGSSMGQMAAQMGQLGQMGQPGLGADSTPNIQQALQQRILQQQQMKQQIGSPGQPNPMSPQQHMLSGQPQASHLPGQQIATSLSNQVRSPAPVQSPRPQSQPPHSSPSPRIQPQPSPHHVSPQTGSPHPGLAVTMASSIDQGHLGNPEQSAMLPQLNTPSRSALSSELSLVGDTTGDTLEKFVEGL

[4] = biological target: T3, Histone acetyltransferase p300 (Homo sapiens, UniProt Q09472); assay: Binding affinity to human partial length EP300 (A1040 to G1161 residues) expressed in bacterial expression system assessed as melting temperature by differential scanning fluorometry (reference value: 42.1 degreeC)
[5] = biological target: T2, Bromodomain-containing protein 4; assay: Binding affinity to human partial length BRD4 bromodomain 1 long isoform (N44 to E168 residues) expressed in bacterial expression system assessed as melting temperature by differential scanning fluorometry (reference value: 50.1 degreeC)
CREB-binding protein [6] = biological target: T1, CREB-binding protein; assay: Binding affinity to human partial length CREBBP (R1081 to G1197 residues) expressed in bacterial expression system by BromoELECT assay
Method in brief: (§1)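 Kd by Eurofins BromoELECT, standard protocol, measured in duplicate.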
Target sequence in this assay (Q92793 whole entry): as the sequence (Q92793 whole entry) above

[7] = biological target: T3, Histone acetyltransferase p300; assay: Binding affinity to human partial length EP300 (A1040 to G1161 residues) expressed in bacterial expression system by BromoELECT assay; method in brief: as §1
[8] = biological target: T2, Bromodomain-containing protein 4; assay: Binding affinity to human partial length BRD4 bromodomain 1 long isoform (N44 to E168 residues) expressed in bacterial expression system by BromoELECT assay; method in brief: as §1
MOLM-13 = assay: Cytotoxicity against human MOLM-13 cells assessed as cell growth inhibition incubated for 5 days by CellTiter-Glo luminescence assay; format: functional, cell-based; settings: MOLM-13, 120 h
CREB-binding protein [9] = biological target: T1, CREB-binding protein; assay: Inhibition of CBP in human MOLM-13 cells assessed as reduction in H3K27Ac level at 1 to 10 uM incubated for 2 hrs by Western blot analysis; format: cell-based; settings: dose 1-10 µM
Target sequence in this assay (Q92793 2-2442 limits assumed): as the sequence (Q92793 2-2442 limits assumed) above

CREB-binding protein [10] = biological target: T1, CREB-binding protein; assay: Inhibition of CBP in human MOLM-13 cells assessed as depletion of Myc at 1 to 10 uM incubated for 2 hrs by Western blot analysis; format: cell-based; settings: dose 1-10 µM
Target sequence in this assay (Q92793 2-2442 limits assumed): as above

CREB-binding protein [11] = biological target: T1, CREB-binding protein; assay: Inhibition of CBP in human MOLM-13 cells assessed as reduction in H3K27Ac level at 3 uM incubated for 2 hrs
Target sequence in this assay (Q92793 2-2442 limits assumed): as above

[12] = biological target: CREB-binding protein/Histone acetyltransferase p300 (Homo sapiens) (UniProt Q09472+Q92793); assay: Inhibition of CBP/EP300 in human MM1.S cells assessed as perturbation of IRF4/Myc axis at 2.5 uM incubated for 24 hrs by immunoblot analysis

pIC50 [2] | Ratio IC50 (Homo sapiens) | SMILES | other results
< 4.30 | 1 | COc1ccc(CCCc2nc3cc(-c4c(C)noc4C)ccn3c2NC(C)(C)CC(C)(C)C)cc1 | pIC50 (CREB-binding protein [1]): < 4.30
 |  | COc1ccc(CCc2nc3cc(-c4c(C)noc4C)ccn3c2NC2CCCCC2)cc1Cl | Tm (CREB-binding protein [3]): 51.7 °C; Tm [4]: 47 °C; Tm [5]: 50.1 °C; pKd (CREB-binding protein [6]): 6.50; pKd [7]: 6.67; pKd [8]: < 5.00; pIC50 (MOLM-13): 5.76; inhibition (CREB-binding protein [9]): Active; inhibition (CREB-binding protein [10]): Active; inhibition (CREB-binding protein [11]): Active; inhibition [12]: Active
 |  | Cc1noc(C)c1-c1ccc2nc(-c3ccc(N4CCN(C(=O)CCCC(=O)NCCCOCCOCCOCCCNC(=O)CCCC[C@@H]5SC[C@@H]6NC(=O)N[C@@H]65)CC4)cc3)c(NC3CCCCC3)n2c1 | pKd [7]: 4.89
 | 34 | COc1ccc(CCc2nc3cc(-c4c(C)noc4C)ccn3c2NC(C)C)cc1 | pIC50 (CREB-binding protein [1]): 6.54
< 4.30 | > 2 | CCOc1ccc(CCc2nc3cc(-c4c(C)noc4C)ccn3c2NC(C)(C)CC(C)(C)C)cc1Cl | 
 | 10 | Cc1noc(C)c1-c1ccn2c(NC3CCCCC3)c(CCc3ccccc3)nc2c1 | Tm (CREB-binding protein [3]): 49.2 °C; Tm [4]: 44.7 °C; Tm [5]: 51 °C
 | 30 | CCOc1ccc(CCc2nc3cc(-c4c(C)noc4C)ccn3c2NC2CCCCC2)cc1 | 
 | > 1 | CCOc1ccc(CCc2nc3cc(-c4c(C)noc4C)ccn3c2NC(C)(C)CC(C)(C)C)cc1 | 
 | 6 | Cc1noc(C)c1-c1ccn2c(NC(C)(C)C)c(CCc3ccccc3)nc2c1 | 
 | 4 | COc1ccc(CCc2nc3cc(-c4c(C)noc4C)ccn3c2NCc2ccccc2)cc1 | 
6.29 | 0.06 | Cc1[nH]nc2cc(-c3ccn4c(NC5CCCCC5)c(CCc5ccccc5)nc4c3)ccc12 | pIC50 (CREB-binding protein [1]): 5.10; inhibition [12]: inactive
 | 3 | COc1ccc(CCCc2nc3cc(-c4c(C)noc4C)ccn3c2NC2CCCCC2)cc1 | 
< 4.30 | > 2 | COc1ccc(CCc2nc3cc(-c4c(C)noc4C)ccn3c2NC(C)(C)CC(C)(C)C)cc1 | 
 | 7 | COc1ccc(CCc2nc3cc(-c4c(C)noc4C)ccn3c2NCCN2CCOCC2)cc1 | 
4.61 | 3 | COc1ccc(CCCc2nc3cc(-c4c(C)noc4C)ccn3c2NC2CCCCC2)cc1Cl | pIC50 (CREB-binding protein [1]): 5.05; Tm (CREB-binding protein [3]): 55.2 °C; Tm [4]: 50.6 °C; Tm [5]: 51.6 °C
< 4.30 | > 4 | COc1ccc(-c2nc3cc(-c4c(C)noc4C)ccn3c2NC2CCCCC2)cc1 | 
< 4.30 | > 6 | Cc1noc(C)c1-c1ccn2c(NCC(=O)OC(C)(C)C)c(CCc3ccccc3)nc2c1 | 
5.10 |  | COc1ccc(CCc2nc3cc(-c4c(C)noc4C)ccc3n2C[C@H](C)N2CCOCC2)cc1Cl | pIC50 (MOLM-13): 5.82

pIC50 [2] | Ratio IC50 (Homo sapiens) | SMILES | other results
 | 28 | CCCOc1ccc(CCc2nc3cc(-c4c(C)noc4C)ccn3c2NC2CCCCC2)cc1 | 
< 4.30 | > 21 | COc1ccc(CCc2nc3cc(-c4c(C)noc4C)ccn3c2NC(C)(C)C)cc1 | 
5.52 | 0.06 | Cc1noc2cc(-c3ccn4c(NC5CCCCC5)c(CCc5ccccc5)nc4c3)ccc12 | pIC50 (CREB-binding protein [1]): < 4.30; inhibition [12]: inactive
< 4.30 | 20 | CCOc1ccc(CCc2nc3cc(-c4c(C)noc4C)ccn3c2NC2CCCCC2)cc1Cl | 
 | 41 | COc1ccc(CCc2nc3cc(-c4c(C)noc4C)ccn3c2NC2CCCCC2)cc1 | Tm (CREB-binding protein [3]): 51.5 °C; Tm [4]: 46.8 °C; Tm [5]: 51.1 °C; pKd (CREB-binding protein [6]): 6.58; pKd [7]: 6.55; pKd [8]: 5.04
 | 1 | CN1Cc2cc(-c3ccn4c(NC5CCCCC5)c(CCc5ccccc5)nc4c3)ccc2NC1=O | 
 | 6 | COc1ccc(CCc2nc3cc(-c4c(C)noc4C)ccn3c2NC(C)C)cc1OC | 
5.10 | 5 | COc1ccc(CCc2nc3cc(-c4c(C)noc4C)ccn3c2NCc2ccc(Cl)cc2)cc1 | pIC50 (CREB-binding protein [1]): 5.80
< 4.30 | > 3 | COc1ccc(-c2nc3cc(C)cc(C)n3c2NC(C)(C)CC(C)(C)C)cc1 | 
 | 8 | COc1ccc(CCc2nc3cc(-c4c(C)noc4C)ccn3c2NC23CC4CC(CC(C4)C2)C3)cc1 | 
 | 7 | Cc1noc(C)c1-c1ccn2c(NC34CC5CC(CC(C5)C3)C4)c(CCc3ccccc3)nc2c1 | 
 | 1 | Cc1noc(C)c1-c1ccn2c(NC(C)(C)CC(C)(C)C)c(CCc3ccccc3)nc2c1 | 
 | > 3 | COc1ccc(-c2nc3cc(-c4c(C)noc4C)ccn3c2NCC(=O)OC(C)(C)C)cc1 | 
 | 8 | COc1ccc(CCc2nc3cc(-c4c(C)noc4C)ccn3c2NC2CCCCC2)cc1OC | pIC50 (CREB-binding protein [1]): 6.12
< 4.30 | > 3 | COc1ccc(-c2nc3cc(C)cc(C)n3c2NC23CC4CC(CC(C4)C2)C3)cc1 | 
< 4.30 | 1 | Cc1noc(C)c1-c1ccn2c(NC(C)(C)CC(C)(C)C)c(CCc3ccc(OC(C)C)cc3)nc2c1 | pIC50 (CREB-binding protein [1]): < 4.30
< 4.30 | > 23 | COc1ccc(-c2nc3cc(-c4c(C)noc4C)ccn3c2NC23CC4CC(CC(C4)C2)C3)cc1 | 
 | 2 | COc1ccc(Cc2nc3cc(-c4c(C)noc4C)ccn3c2NC2CCCCC2)cc1 | 
